# Test results as given in ChEMBL document CHEMBL1129996, “1-Aryl-3,5-dihydro-4H-2,3-benzodiazepin-4-ones: novel AMPA receptor antagonists” (J Med Chem, 1997).
# Several values for one entry are separate records, joined by “and”; a condition that tells them apart may be missing. Equal entries are not always repeated.
# Columns and labels:
# [1] = Relative lipophilicity of compound; format: physicochemical; conditions: reversed-phase TLC, acetone/water 2:1
# Procedure, shortened: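 Reversed-phase TLC type lipophilicity: plates dried 105 °C 1 h, mobile phase acetone:water 2:1, 1 µL of 3 mg/mL CHCl3 solution spotted; five runs with varied positions, mean Rf converted as Rm = log[(1/Rf) - 1].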
# Mus musculus [2] = test: Anticonvulsant activity against the maximal electroshock in Swiss mice after 45 minutes pretreatment at a dose range 10-150 uM/kg; format: functional
# Procedure, shortened: (§1)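 Swiss mice dosed ip in 50% DMSO/50% saline 45 min before ear-clip electroshock (50 mA, 20 ms pulses, 35 Hz, 400 ms). Protection = abolition of tonic hindlimb extension. Usually 4-5 doses with 8-10 mice each; ED50 (95% confidence limits) by Litchfield-Wilcoxon.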
# [3] = Motor toxicity in 50% of mice on locomotion assessed by Rotarod test following 30 min ip administration; format: organism-based; conditions: mouse, in vivo
# Procedure, shortened: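 Male Swiss mice (20-26 g, 48-54 days), groups of 10, trained on rotarod (3 cm, 8 rpm); tested 30 min after ip dosing. Impairment = failure to stay on for 2 min; TD50 (95% confidence limits) by Litchfield-Wilcoxon.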
# Mus musculus [4] = test: Anticonvulsant activity against tonic phase of the audiogenic seizures in DBA / 2 mice 30 min after ip administration at a dose range 10-133 uM/kg; format: functional; conditions: 0.5 h
# Procedure, shortened: (§2)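 Groups of 10 DBA/2 mice of either sex; drug ip (0.1 mL/10 g) as fresh solution in 50% DMSO/50% saline, 30 min before auditory stimulation (12-16 kHz, 109 dB, 60 s or until tonic extension) under perspex dome after 60 s habituation. Latency and incidence of wild running, clonic and tonic phases scored; ED50 (95% confidence limits) by Litchfield-Wilcoxon.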
# Mus musculus [5] = test: Pentylenetetrazole-induced seizures in Swiss mice after 45 min pretreatment at a dose range 10-150 uM/kg; format: functional
# [6] = Therapeutic index it is the ratio between TD50 and ED50 (from the clonic phase of the audiogenic seizures); conditions: read-out: TI
# Procedure, shortened: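 Therapeutic index computed as rotarod TD50 divided by ED50 for the clonic phase of audiogenic seizures in DBA/2 mice.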
# Mus musculus [7] = test: Anticonvulsant activity against clonic phase of the audiogenic seizures in DBA / 2 mice 30 min after ip administration at a dose range 10-133 uM/kg; format: functional; conditions: 0.5 h; procedure, shortened: as §2
# Mus musculus [8] = test: Anticonvulsant activity against tonic phase of the audiogenic seizures in DBA / 2 mice 30 min after ip administration at a dose range 10-120 uM/kg; format: functional; conditions: 0.5 h; procedure, shortened: as §2
# Mus musculus [9] = test: Anticonvulsant activity against clonic phase of the audiogenic seizures in DBA / 2 mice 30 min after ip administration at a dose range 10-120 uM/kg; format: functional; conditions: 0.5 h; procedure, shortened: as §2
# Mus musculus [10] = species: Mus musculus; test: Audiogenic seizures after concomitant treatment with Flumazenil (24.72 uM) in DBA / 2 mice clonic phase; format: functional
# Mus musculus [11] = test: Audiogenic seizures after pretreatment with Aniracetam in DBA / 2 mice tonic phase at a dose range of 33-300 uM/kg; format: functional
# Procedure, shortened: (§3)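 DBA/2 mice pretreated with aniracetam 50 nmol icv 60 min before auditory testing, with ip 2,3-benzodiazepine; audiogenic clonic and tonic phases scored; ED50 by Litchfield-Wilcoxon.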
# Mus musculus [12] = species: Mus musculus; test: Audiogenic seizures after concomitant treatment with Flumazenil (8.24 uM) in DBA / 2 mice clonic phase; format: functional
# Mus musculus [13] = test: Anticonvulsant activity against the tonic seizures induced by icv injection of AMPA in DBA / 2 mice at a dose range of 10-200 uM/kg; format: functional; conditions: central
# Mus musculus [14] = test: Audiogenic seizures after pretreatment with Aniracetam in DBA / 2 mice clonic phase at a dose range of 33-300 uM/kg; format: functional; procedure, shortened: as §3
# Mus musculus [15] = test: Pentylenetetrazole-induced seizures in Swiss mice after 45 min pretreatment at a dose range 10-100 uM/kg; format: functional
# Procedure, shortened: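 Male Swiss mice (20-26 g), compound ip in 50% DMSO/50% saline 45 min before sc pentylenetetrazole at CD97 (85 mg/kg), then observed 30 min. Protection is absence of clonic spasms lasting at least 5 s. Typically 4-5 doses, 8-10 mice per dose. ED50 with 95% confidence limits by Litchfield and Wilcoxon.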
# Mus musculus [16] = species: Mus musculus; test: Audiogenic seizures after concomitant treatment with Flumazenil (8.24 uM) in DBA / 2 mice tonic phase; format: functional
# Mus musculus [17] = test: Anticonvulsant activity against the clonic seizures induced by icv injection of AMPA in DBA / 2 mice at a dose range of 10-200 uM/kg; format: functional; conditions: central
# Mus musculus [18] = species: Mus musculus; test: Audiogenic seizures after concomitant treatment with Flumazenil (24.72 uM) in DBA / 2 mice tonic phase; format: functional
# Mus musculus [19] = test: Anticonvulsant activity against the maximal electroshock in Swiss mice after 45 minutes pretreatment at a dose range 10-100 uM/kg; format: functional; procedure, shortened: as §1
# Mus musculus [20] = test: Anticonvulsant activity against tonic phase of the audiogenic seizures in DBA / 2 mice 30 min after ip administration at a dose range 10-100 uM/kg; format: functional; conditions: 0.5 h; procedure, shortened: as §2
# Mus musculus [21] = test: Anticonvulsant activity against clonic phase of the audiogenic seizures in DBA / 2 mice 30 min after ip administration at a dose range 10-100 uM/kg; format: functional; conditions: 0.5 h; procedure, shortened: as §2
# Mus musculus [22] = test: Anticonvulsant activity against the maximal electroshock in Swiss mice after 45 minutes pretreatment at a dose range 33-200 uM/kg; format: functional; procedure, shortened: as §1
# Mus musculus [23] = test: Anticonvulsant activity against tonic phase of the audiogenic seizures in DBA / 2 mice 30 min after ip administration at a dose range 33-200 uM/kg; format: functional; conditions: 0.5 h; procedure, shortened: as §2
# Mus musculus [24] = test: Pentylenetetrazole-induced seizures in Swiss mice after 45 min pretreatment at a dose range 33-200 uM/kg; format: functional
# Mus musculus [25] = test: Anticonvulsant activity against clonic phase of the audiogenic seizures in DBA / 2 mice 30 min after ip administration at a dose range 33-200 uM/kg; format: functional; conditions: 0.5 h; procedure, shortened: as §2
Compound,Rm [1],ED50 (Mus musculus [2]) [µmol/kg],TD50 at 0.5 h [3] [µmol/kg],ED50 (Mus musculus [5]) [µmol/kg],therapeutic index (TD50/ED50) [6],ED50 (Mus musculus [8]),ED50 (Mus musculus [9]),ED50 (Mus musculus [20]),other results
COc1cc2c(cc1OC)C(c1ccc([N+](=O)[O-])cc1)=NN(C)C(=O)C2,0.11,> 150,> 150,> 150,,> 120 µmol/kg and > 44 mg/kg,> 120 µmol/kg and > 44 mg/kg,,
COc1cc2c(cc1OC)C(c1ccc(C#N)cc1)=NN(C)C(=O)C2,-0.031,,> 150,,,> 120 µmol/kg and > 44 mg/kg,> 120 µmol/kg and > 44 mg/kg,,
COc1cc2c(cc1OC)C(c1ccc(C#N)cc1)=NN(C(C)=O)C(=O)C2,-0.065,,> 150,,,> 120 µmol/kg and > 44 mg/kg,> 120 µmol/kg and > 44 mg/kg,,
COc1cc2c(cc1OC)C(c1ccccc1)=NN(C)C(=O)C2,0,42.7,154,89.9,4.1,,,26.7 µmol/kg and 8.28 mg/kg,ED50 (Mus musculus [21]): 37.8 µmol/kg and 11.7 mg/kg; ED50 (Mus musculus [11]): 197 µmol/kg; ED50 (Mus musculus [13]): 69.6 µmol/kg; ED50 (Mus musculus [14]): 259 µmol/kg; ED50 (Mus musculus [17]): 76.1 µmol/kg
COc1cc2c(cc1OC)C(c1ccc(Br)cc1)=NN(C)C(=O)C2,0.288,,,,,,,38 µmol/kg and 14.8 mg/kg,ED50 (Mus musculus [21]): 63 µmol/kg and 24.5 mg/kg

# Further lines, with some results ahead:
Rm [1],Compound,ED50 (Mus musculus [2]) [µmol/kg],TD50 at 0.5 h [3] [µmol/kg],ED50 (Mus musculus [5]) [µmol/kg],therapeutic index (TD50/ED50) [6],ED50 (Mus musculus [8]),ED50 (Mus musculus [9]),ED50 (Mus musculus [20]),other results
0.052,COc1cc2c(cc1OC)C(c1ccc(Br)cc1)=NNC(=O)C2,123,226,> 150,2,,,,ED50 (Mus musculus [4]): 82.5 µmol/kg and 30.7 mg/kg; ED50 (Mus musculus [7]): 110 µmol/kg and 41.2 mg/kg
-0.14,COc1cc2c(cc1OC)C(c1cccc([N+](=O)[O-])c1)=NNC(=O)C2,> 150,> 150,> 150,,> 120 µmol/kg and > 44 mg/kg,> 120 µmol/kg and > 44 mg/kg,,
-0.012,COc1cc2c(cc1OC)C(c1ccccc1)=NNC(=O)C2,,142,,4.2,,,31.8 µmol/kg and 9.41 mg/kg,ED50 (Mus musculus [10]): 50.9 µmol/kg; ED50 (Mus musculus [11]): 157 µmol/kg; ED50 (Mus musculus [12]): 38.2 µmol/kg; ED50 (Mus musculus [13]): 42.6 µmol/kg; ED50 (Mus musculus [14]): 215 µmol/kg; ED50 (Mus musculus [15]): 68.2 µmol/kg; ED50 (Mus musculus [16]): 35.8 µmol/kg; ED50 (Mus musculus [17]): 66 µmol/kg; ED50 (Mus musculus [18]): 41.3 µmol/kg; ED50 (Mus musculus [19]): 35.8 µmol/kg
0.017,COc1cc2c(cc1OC)C(c1ccc(Cl)cc1)=NNC(=O)C2,,240,,2.3,,,,ED50 (Mus musculus [22]): 115 µmol/kg; ED50 (Mus musculus [23]): 75.3 µmol/kg and 24.8 mg/kg; ED50 (Mus musculus [24]): 145 µmol/kg; ED50 (Mus musculus [25]): 102 µmol/kg and 33.7 mg/kg
-0.218,COc1cc2c(cc1OC)C(c1ccc(C#N)cc1)=NNC(=O)C2,> 150,> 150,> 150,,> 120 µmol/kg and > 44 mg/kg,> 120 µmol/kg and > 44 mg/kg,,
